Assay outcomes from PubChem BioAssay.
ARFGAP1 inh: rat ARFGAP1 inhibition; 0.26% of 360,000 active; Q62848; Arfgap1-stimulated ARF1 GTP hydrolysis, GDP FP detection; inhibition, % at 16.5 µM;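 active means inhibition above a per-plate limit, mean inhibition of low control wells plus 3 SD, cut at about 25% in these data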;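 further: 0% = DMSO wells with enzyme and 100% = wells lacking Arfgap1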
Target sequence (Q62848 1-136 limits assumed): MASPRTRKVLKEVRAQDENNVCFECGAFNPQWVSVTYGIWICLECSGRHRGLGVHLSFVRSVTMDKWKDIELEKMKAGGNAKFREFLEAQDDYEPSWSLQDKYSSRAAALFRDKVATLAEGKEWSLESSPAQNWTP
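Assay system: purified rat His6-Arfgap1 residues 1-136 (GAP domain); Reagent: human Δ17 ARF1 bound to GTP; Dosing: 16.5 µM single point, 1.26% DMSO; Times: GTP hydrolysis reaction 2 h at 25 °C; Signal: FP, GDP Alexa 633 tracer displaced from anti-GDP antibody, 620/688 nm; Measure: % inhibition from polarization.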
NRP1-CendR mod: NRP-1/CendR interaction modulation. FAM-RPARPAR peptide binding to NRP-1, fluorescence polarization. inhibition, % at 25 µM. 0.85% of 360,000 active;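 active means inhibition or corrected inhibition above about 18%, plus a signal ratio from 0.5 to 1.5, limit read from the data, passing the limit was not always enough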
Granule exo inh: blocks lytic granule exocytosis; TALL-104 LAMP-1 surface exposure, flow cytometry; cells stimulated with thapsigargin and PMA; 0.66% of 360,000 active; inhibition, % at 10 µM;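 active means inhibition above about 55%, limit read from the data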
ASAP1 GAP inh: ASAP1 ArfGAP inhibition | 0.19% of 360,000 active | ASAP1-stimulated ARF1 GTP hydrolysis, GDP FP detection | inhibition, % at 16.5 µM; in the data active means inhibition above about 25%;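 further: 0% = vehicle with enzyme and substrate and 100% = no enzyme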
Target sequence (Q9ULH1 325-724 limits assumed): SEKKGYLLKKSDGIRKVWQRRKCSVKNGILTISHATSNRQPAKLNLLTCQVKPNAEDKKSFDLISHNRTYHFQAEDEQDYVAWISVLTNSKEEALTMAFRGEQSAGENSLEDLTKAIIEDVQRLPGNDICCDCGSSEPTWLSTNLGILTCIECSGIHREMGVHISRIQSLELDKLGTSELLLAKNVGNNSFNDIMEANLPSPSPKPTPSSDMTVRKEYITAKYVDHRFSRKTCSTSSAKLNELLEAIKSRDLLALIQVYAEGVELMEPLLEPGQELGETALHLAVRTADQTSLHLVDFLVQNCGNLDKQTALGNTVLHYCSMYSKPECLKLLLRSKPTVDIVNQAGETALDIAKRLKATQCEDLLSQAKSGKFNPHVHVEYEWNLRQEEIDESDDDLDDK
V-ATPase pHluor: regulators of yeast V-ATPase proton transport | response, % at 10 µM | S. cerevisiae, pHLuorin cytosolic pH fluorescence | AID 504577 | 0.37% of 350,000 active; in the data active means response mostly above about 7.3%, no sharp cut-off; inactive means mostly below about 5.4%; further: actives read high
Granule exo CP1: blocks lytic granule exocytosis. shares compounds with Granule exo inh. TALL-104 cells, LAMP-1 externalization, flow cytometry; stimulated with PMA plus thapsigargin. inhibition, % at 10 µM. 11% of 1,500 active; in the data active means inhibition above about 60%;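 further: 0% = stimulated vehicle wells and 100% = unstimulated wells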
The depositor's hits bear a star. Shown are actives, neighbours in structure and some others; about 2.2% of the full set was active somewhere.

Screening CCCOC(=O)C1=C(C)N(C)C(=O)NC1c1cc2c(cc1Br)OCO2 (centres undefined) returned ARFGAP1 inh 10.8, NRP1-CendR mod 4.7, Granule exo inh 3.1, ASAP1 GAP inh 15.0 and V-ATPase pHluor 0.1.
Screening CC(C)n1nccc1N(Cc1ccc(Br)cc1)S(=O)(=O)c1ccccc1 returned ARFGAP1 inh 4.2, NRP1-CendR mod 7.5, Granule exo inh 90.3*, ASAP1 GAP inh -7.2, V-ATPase pHluor -7.1 and Granule exo CP1 10.9.
`Cc1onc(-c2ccccc2)c1C(=O)OCCOc1ccccc1F` gave ARFGAP1 inh 11.4, NRP1-CendR mod -5.0, Granule exo inh 80.4*, ASAP1 GAP inh -7.9, V-ATPase pHluor 3.8 and Granule exo CP1 -9.7.
For COc1ccc(C(=O)NC2CC2)cc1OC1CCN(Cc2ccc(F)cc2)CC1 the results were ARFGAP1 inh -3.9, NRP1-CendR mod 11.9, Granule exo inh -0.7, ASAP1 GAP inh -6.0 and V-ATPase pHluor 2.5.
Screening CC(C)C(c1nnnn1Cc1ccccc1)N(Cc1ccco1)Cc1cccs1 (centres undefined) returned ARFGAP1 inh -2.4, NRP1-CendR mod -0.8, Granule exo inh 11.3, ASAP1 GAP inh 6.2 and V-ATPase pHluor 3.7.
CN1CCN(CCCNC(=O)c2ccc(/C=C3\Sc4ccccc4N(Cc4ccc(F)cc4)C3=O)cc2)CC1 was read as ARFGAP1 inh 2.0, NRP1-CendR mod 9.8, Granule exo inh 64.3*, ASAP1 GAP inh 8.6, V-ATPase pHluor 1.4 and Granule exo CP1 76.6*.
CCOc1ccc(Br)cc1S(=O)(=O)Nc1cccc(S(=O)(=O)N2CCOCC2)c1 was read as ARFGAP1 inh -6.9, NRP1-CendR mod 1.2, Granule exo inh 96.6*, ASAP1 GAP inh 2.2, V-ATPase pHluor 2.2 and Granule exo CP1 -13.8.
For CCOC(=O)c1sc(=S)n(-c2ccc(OC)cc2)c1C the results were ARFGAP1 inh -0.5, NRP1-CendR mod -0.2, Granule exo inh -15.1, ASAP1 GAP inh 1.2 and V-ATPase pHluor 0.4.
COc1cc(C(C)=O)ccc1OCCN1CCC(Cc2ccccc2)CC1 was read as ARFGAP1 inh 0.0, NRP1-CendR mod 6.4, Granule exo inh 56.5*, ASAP1 GAP inh -8.9, V-ATPase pHluor -3.2 and Granule exo CP1 -12.9.
For Cn1c(NCC(O)c2ccccc2)nc2c1c(=O)n(Cc1ccc(Cl)c(Cl)c1)c(=O)n2C (centres undefined) the results were ARFGAP1 inh 8.6, NRP1-CendR mod 7.0, Granule exo inh 92.2*, ASAP1 GAP inh 9.9, V-ATPase pHluor 2.3 and Granule exo CP1 14.3.
For C#CCNC(=O)C1=C[C@@H](c2coc3ccccc3c2=O)C[C@@H](OCc2ccc(CO)cc2)O1 the results were ARFGAP1 inh 19.7, NRP1-CendR mod 11.3, Granule exo inh 87.7*, ASAP1 GAP inh -6.6, V-ATPase pHluor -2.0 and Granule exo CP1 -4.6.
Screening CCSc1nc2c(c(=O)[nH]c(=O)n2C)n1CC(O)COc1ccccc1 (centres undefined) returned ARFGAP1 inh 8.7, NRP1-CendR mod 3.2, Granule exo inh 87.1*, ASAP1 GAP inh 13.6, V-ATPase pHluor 5.0 and Granule exo CP1 -2.3.
For O=C(/C=C/c1ccccc1)N1CCC[C@H]1CO the results were ARFGAP1 inh 0.6, NRP1-CendR mod -1.6, Granule exo inh -4.7, ASAP1 GAP inh -11.3 and V-ATPase pHluor -2.3.
Screening Cc1ccc(NC(=O)c2cc(-c3ccc(C)o3)nc3ccccc23)cc1 returned ARFGAP1 inh -3.5, NRP1-CendR mod -35.2, Granule exo inh 84.0*, ASAP1 GAP inh 2.8, V-ATPase pHluor 1.2 and Granule exo CP1 -12.0.
`Clc1ccc(CN2CCN(c3ncc(Cc4ccccc4)cn3)CC2)c(Cl)c1` gave ARFGAP1 inh -2.5 and ASAP1 GAP inh 0.8.
Screening C=CC[C@]12C[C@@]3(O[C@H](C4CCCCC4)N=C3C[C@H](c3ccc(OC)cc3)[C@H]1C)N(Cc1ccncc1)C2=O returned ARFGAP1 inh 5.5 and ASAP1 GAP inh -8.8.
C=CCSc1nc2c(C(=O)OCC)nnn2c2ccccc12 was read as ARFGAP1 inh 8.6, NRP1-CendR mod -0.7, Granule exo inh 80.9*, ASAP1 GAP inh 12.2, V-ATPase pHluor -3.8 and Granule exo CP1 0.0.
Screening Cc1ccccc1C(=O)NC1CCCCN(C)C1=O (centres undefined) returned ARFGAP1 inh -11.5 and ASAP1 GAP inh -3.0.
Screening Cc1cccc(NC(=O)CN2C(=O)N/C(=C/c3ccc(C)o3)C2=O)c1 returned ARFGAP1 inh -3.7, NRP1-CendR mod -52.5, Granule exo inh 84.8*, ASAP1 GAP inh -7.0, V-ATPase pHluor 2.5 and Granule exo CP1 -12.4.
For O=C(NCC1CCN(C(=O)C(=O)c2cc3ccccc3o2)CC1)c1cccnc1 the results were ARFGAP1 inh 3.3 and ASAP1 GAP inh 10.5.
Screening O=C(O)c1c2c(nc3ccccc13)CCCCC2 returned ARFGAP1 inh 21.1, NRP1-CendR mod 12.3, Granule exo inh 0.6, ASAP1 GAP inh 7.3 and V-ATPase pHluor 2.2.
For CN(C)C(=O)CCc1ccc2c3c([nH]c2c1)[C@]1(C)[C@@H](C(=O)N2CCOCC2)C[C@H](CC(=O)NCCN2CCOCC2)C(=O)N1CC3 the results were ARFGAP1 inh -1.1, NRP1-CendR mod 0.0, Granule exo inh -2.7, ASAP1 GAP inh 5.1 and V-ATPase pHluor 3.9.
For O=C(CCC(=O)OCC(=O)c1ccc(-c2ccccc2)cc1)Nc1cccc(Cl)c1 the results were ARFGAP1 inh 0.3, NRP1-CendR mod -2.0, Granule exo inh -1.1, ASAP1 GAP inh -19.5 and V-ATPase pHluor -2.8.
Cc1ccc(S(=O)(=O)N(Cc2ccc(Cl)cc2)c2ccccc2C(=O)O)cc1 was read as ARFGAP1 inh 14.7, NRP1-CendR mod 5.1, Granule exo inh 6.3, ASAP1 GAP inh -12.4 and V-ATPase pHluor -2.7.
For Cc1ccc(S(=O)(=O)c2cc3c(=O)n4ccccc4nc3n(C3CCCC3)c2=N)cc1 the results were ARFGAP1 inh 12.1, NRP1-CendR mod 1.7, Granule exo inh 88.0*, ASAP1 GAP inh 14.8, V-ATPase pHluor -10.9 and Granule exo CP1 -14.7.
Screening Cn1c(SCc2cccc(C#N)c2)nc2ccccc2c1=O returned ARFGAP1 inh 3.6, NRP1-CendR mod 2.0, Granule exo inh 70.7*, ASAP1 GAP inh -1.5, V-ATPase pHluor -4.3 and Granule exo CP1 -4.0.
Screening NC(=O)c1ncn([C@@H]2O[C@H](C(=O)N3CCN(Cc4ccccn4)CC3)[C@@H](O)[C@H]2O)n1 returned ARFGAP1 inh 1.7 and ASAP1 GAP inh -10.8.
C[C@@]12CCC3[C@@](CCC4[C@@]3(C)CCC[C@@]4(C)C(=O)N3CCCCC3)(CC1=O)C2 (some centres undefined) was read as ARFGAP1 inh -4.4, NRP1-CendR mod -10.4, Granule exo inh 0.7, ASAP1 GAP inh 9.0 and V-ATPase pHluor -0.6.
Cc1cc(N2CCN(c3ccccc3)CC2)nc2ccccc12 was read as ARFGAP1 inh -12.1, NRP1-CendR mod -3.3, Granule exo inh 89.4*, ASAP1 GAP inh 6.1, V-ATPase pHluor -0.8 and Granule exo CP1 -4.3.
